# According to ChEMBL document CHEMBL2010771, “Studies toward novel peptidomimetic inhibitors of thioredoxin-thioredoxin reductase system” (J Med Chem, 2012):
# The source made the active and inactive calls. No cut-off for these calls is given here.
# What was measured:
# [1] = Inhibition of human recombinant Trx1/TrxR assessed as reduction in number of free thiols from reduced insulin after 30 mins by insulin reduction assay
# Procedure, shortened: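 At least seven compound concentrations. Incubated 30 min at 37 °C, stopped with 8 mM DTNB in 8 M guanidine HCl, A412. IC50 from four-parameter logistic fit. Triplicates, mean ± SD, n ≥ 3.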
# [2] = Cytotoxicity against mouse PancO2 cells after 72 hrs by crystal violet staining; type: functional; details: read-out: LD50 (the source's name)
# EMT6 [3] = assay: Cytotoxicity against mouse EMT6 cells after 72 hrs by crystal violet staining; type: functional; details: EMT6, 72 h, read-out: LD50 (the source's name)
# [4] = Solubility of the compound in biological media; type: ADME
# [5] = Chemical stability of the compound; type: physicochemical
# [6] = target: T1, Thioredoxin (Homo sapiens) (UniProt P10599); assay: Inhibition of thioredoxin in human HeLa cells assessed as decrease of H2O2 scavenging activity by measuring CM-H2DCFDA fluorescence at 10 uM after 4 hrs by flow cytometeric analysis; type: cell-based
# T1 sequence (whole entry): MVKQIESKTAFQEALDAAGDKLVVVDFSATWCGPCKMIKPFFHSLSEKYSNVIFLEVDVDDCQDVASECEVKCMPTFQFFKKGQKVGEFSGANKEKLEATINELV
# Procedure, shortened: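 HeLa cells treated 4 h with 10 or 20 μM compound, then trypsinized and resuspended in PBS. H2O2 added to 1 mM final for 10 min, then 1 μL of 5 mM CM-H2DCFDA for 15 min at 37 °C. Cells washed twice and 10^4 cells analyzed by flow cytometry. Triplicates, n = 3, Student's t test.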
# Mus musculus [7] = assay: Toxicity in mouse EMT6 cells allografted BALB/c mouse assessed as mortality at 40 to 80 mg/kg, ip qd for 7 days; type: organism-based; design: dose 40-80 mg/kg, route intraperitoneal; details: in vivo, 168 h
# Procedure, shortened: (§1)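 BALB/c mice, 8−12 weeks old, inoculated sc with 3.5 × 10^5 EMT6 cells into the depilated right thigh. Intraperitoneal dosing in DMSO began on day 7, when tumors reached a longer diameter of 5−7 mm, and was given daily. Controls received ip DMSO. Tumor volume was followed by calipers as longer × shorter²/2. Survival and body weight were monitored.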
# [8] = target: Thioredoxin reductase (Homo sapiens) (UniProt Q16881+Q9NNW7+Q86VQ6); details: 2.5 to 20 uM
# [9] = Cytotoxicity against mouse B78 cells after 72 hrs by crystal violet staining; type: functional; details: B78, 72 h, read-out: LD50 (the source's name)
# [10] = target: T1, Thioredoxin (Homo sapiens); assay: Binding affinity to human recombinant Trx-1 expressed in Escherichia coli by mass spectrometry analysis
# EMT6 [11] = assay: Antitumor activity against mouse EMT6 cells allografted in BALB/c mouse assessed as reduction in tumor growth at 80 mg/kg, ip qd for 7 days; type: functional, organism-based; design: dose 80 mg/kg
# Procedure, shortened: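 BALB/c mice (8−12 wk) inoculated s.c. with 3.5 × 10^5 EMT6 cells into the depilated right thigh. Controls received DMSO ip. Tumor volume measured by calipers as (longer diameter) × (shorter diameter)²/2. Survival also recorded.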
# Raji [12] = assay: Induction of Trx protein expression in human Raji cells at 10 to 20 uM after 4 to 8 hrs by Western blot analysis; type: functional, cell-based
# Procedure, shortened: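 Raji cells exposed to compound for 4 and 8 h, washed and lysed in 0.1% NP40 with protease inhibitors. Equal protein (BCA) run on 15% SDS-PAGE and blotted to nitrocellulose, blocked in TBST with 5% BSA. Probed overnight with rabbit anti-thioredoxin and mouse anti-tubulin, then HRP secondaries for 45 min. ECL luminol/coumaric acid detection.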
# EMT6 [13] = assay: Antitumor activity against mouse EMT6 cells allografted in BALB/c mouse assessed as prolongation of host survival time at 80 mg/kg, ip qd for 7 days; type: functional, organism-based; design: dose 80 mg/kg; procedure, shortened: as §1
# T-24 = assay: Cytotoxicity against human T24 cells after 72 hrs by crystal violet staining; type: functional; details: T-24, 72 h, read-out: LD50 (the source's name)
# [14] = Cytotoxicity against mouse MEF cells; type: cell-based; details: read-out: LD50 (the source's name)
# Procedure, shortened: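 Fibroblasts came from BALB/c embryos at E13.5 by 0.2% trypsin digestion at 37 °C for 10 min and were cultured in DMEM. Viability is % of solvent controls with DMSO ≤1%; n ≥ 3.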
# Ramos = assay: Cytotoxicity against human Ramos cells after 72 hrs by MTT assay; type: functional; details: read-out: LD50 (the source's name)
# Procedure, shortened: (§2)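 Suspension cells were grown in RPMI-1640 with 10% heat-inactivated FBS and exposed to compound for 72 h with DMSO ≤1%. MTT (5 mg/mL solution) was added for 4 h, then plates were centrifuged, cells lysed in DMSO and read at A570. Viability is % of solvent controls, background-corrected; n ≥ 3.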
# [15] = target: T1, Thioredoxin (Homo sapiens); assay: Inhibition of human recombinant Trx-1 expressed in Escherichia coli after 30 to 90 mins preincubation by insulin reduction assay in presence of thioredoxin reductase
# Procedure, shortened: (§3)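 Human recombinant His-tagged Trx purified by Ni affinity and gel filtration, then dialyzed free of DTT. Trx was prereduced with TrxR and NADPH for 20 min, then preincubated with compound (2.5−20 μM) for 0−90 min at 37 °C. Reaction ran 30 min at 37 °C in Tris-HCl/EDTA pH 7.6. DTNB stop, A412. Triplicates, SD.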
# [16] = Chemical stability of the compound in 0.01 M PBS buffer at pH 7.4 after 7 days by RP-HPLC analysis; type: physicochemical; details: pH 7.4, 168 h
# Procedure, shortened: (§4)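 Stock in DMSO (5 mg/mL) diluted about 100-fold into 0.01 M PBS pH 7.4 prewarmed to 37 °C, then held at 37 °C for up to 7 days. At each time point, 100 μL aliquots were mixed with 200 μL ethanol, chilled at 4 °C for 15 min, centrifuged and stored at −20 °C. Samples were quantified by RP-HPLC (C18, acetonitrile/water, 230 nm) against standard curves of at least five dilutions. Triplicates, n = 3.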
# [17] = Chemical stability of the compound in 0.01 M PBS buffer at pH 7.4 after 4 days by RP-HPLC analysis; type: physicochemical; details: pH 7.4, 96 h; procedure, shortened: as §4
# Mus musculus [18] = assay: Toxicity in mouse EMT6 cells allografted BALB/c mouse assessed as change in body weight at 40 to 80 mg/kg, ip qd for 7 days; type: organism-based; design: dose 40-80 mg/kg, route intraperitoneal; details: in vivo, 168 h; procedure, shortened: as §1
# Raji [19] = assay: Inhibition of Trx1/TrxR in human Raji cells after 4 hrs by insulin reduction assay; type: cell-based
# Procedure, shortened: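 Raji cells incubated with compound for 4 h, washed three times with PBS and lysed in 0.1% NP40 with protease inhibitors. Protein measured by BCA. Trx activity determined in 10 μg of total protein by kit insulin reduction with TrxR/NADPH for 20 min at 37 °C, then DTNB/guanidine stop and A412. Triplicates, n = 3, SD.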
# [20] = target: T1, Thioredoxin (Homo sapiens); assay: Inhibition of thioredoxin in human HeLa cells cotransfected with p-NFkB-luc assessed as inhibition of TNF/IFN-gamma-induced activation of NF-kB after 6 hrs by luciferase reporter assay; type: cell-based
# Procedure, shortened: (§5)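 HeLa cells nucleofected with 2 μg NF-κB- or AP-1-luciferase plasmid plus CMV-Renilla, then cultured 48 h. NF-κB: TNF (10 ng/mL) + IFN-γ (100 U) together with compound for 6 h. AP-1: 4 h in medium without FBS or antibiotics, then ionomycin (1 μM) together with compound for 6 h. Dual-luciferase read-out, firefly normalized to Renilla. Triplicates, n ≥ 3, Student's t test.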
# Raji [21] = assay: Induction of Trx mRNA expression in human Raji cells at 5 to 10 uM after 4 to 24 hrs by RT-PCR analysis; type: functional, cell-based
# K562 = assay: Cytotoxicity against human K562 cells after 72 hrs by MTT assay; type: functional; details: K562, 72 h, read-out: LD50 (the source's name); procedure, shortened: as §2
# CT26 = assay: Cytotoxicity against wild type mouse CT26 cells after 72 hrs by crystal violet staining; type: functional; details: CT26, 72 h, read-out: LD50 (the source's name)
# [22] = Chemical stability of the compound in 0.01 M PBS buffer at pH 7.4 after 5 hrs by RP-HPLC analysis; type: physicochemical; details: read-out: Stability; procedure, shortened: as §4
# [23] = Cytotoxicity against human PBMC cells after 72 hrs by XTT assay; type: cell-based; details: read-out: LD50
# Procedure, shortened: (§6)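 hPBMC were isolated from healthy donors on Histopaque 1077 and kept in RPMI. Bone marrow came from female BALB/c mice and was cultured in Iscove's medium with 10% FBS and 100 U IL-3. After compound exposure, cells got XTT at 0.3 mg/mL for 4 h, read at A490 against 690 nm. Viability is % of DMSO controls; n ≥ 3.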
# [24] = target: T1, Thioredoxin (Homo sapiens); assay: Inhibition of thioredoxin in human HeLa cells cotransfected with p-AP1-luc assessed as inhibition of ionomycin-induced AP-1 promoter activity after 6 hrs by luciferase reporter assay; type: cell-based; procedure, shortened: as §5
# [25] = Cytotoxicity against mouse bone marrow cells after 72 hrs by XTT assay; type: cell-based, Bone marrow cell; details: read-out: LD50; procedure, shortened: as §6
# Raji [26] = assay: Cytotoxicity against human Raji cells after 72 hrs by MTT assay; type: functional; details: read-out: LD50 (the source's name); procedure, shortened: as §2
# [27] = target: T1, Thioredoxin (Homo sapiens); assay: Inhibition of human recombinant Trx-1 expressed in Escherichia coli at 2.5 to 20 uM by insulin reduction assay in presence of thioredoxin reductase; details: TDE = time-dependent effect; procedure, shortened: as §3
compound,measurement,setting,value
COC(=O)C(C)(CBr)CBr,IC50,[1],> 50 µM
C=C(CBr)C(=O)N[C@@H](CC(C)C)C(=O)NCC(=O)OCC,CC50,[2],> 50 µM
same,IC50,[1],2.4 µM
same,CC50,EMT6 [3],> 25 µM
Cc1ccc(S(=O)(=O)OCC(COS(=O)(=O)c2ccc(C)cc2)C(=O)N(Cc2ccccc2)[C@@H](CC(C)C)C(=O)NCC(=O)OCc2ccccc2)cc1,IC50,[1],> 50 µM
C=C(COC(=O)c1c(Cl)cccc1Cl)C(=O)N[C@@H](CC(C)C)C(=O)NCC(=O)OCC,solubility,[4],Insoluble
same,CC50,[2],3 µM
same,IC50,[1],3 µM
same,CC50,EMT6 [3],5.5 µM
C=C(COC(=O)c1c(Cl)cccc1Cl)C(=O)OC,Stability,[5],Unstable
same,CC50,[2],> 25 µM
same,IC50,[1],0.2 µM
same,CC50,EMT6 [3],> 25 µM
C=C(C)C(=O)N(Cc1ccccc1)[C@@H](CC(C)C)C(=O)NCC(=O)OCc1ccccc1,CC50,[2],> 50 µM
same,IC50,[1],> 50 µM
same,CC50,EMT6 [3],> 50 µM
C=C(CBr)C(=O)N(Cc1ccccc1)[C@@H](CC(C)C)C(=O)NCC(=O)OCc1ccccc1,CC50,[2],> 50 µM
same,IC50,[1],10 µM
same,CC50,EMT6 [3],> 50 µM
C=C(CI)C(=O)N(Cc1ccccc1)[C@@H](CC(C)C)C(=O)NCC(=O)OCc1ccccc1,CC50,[2],> 50 µM
same,IC50,[1],3.9 µM
same,CC50,EMT6 [3],> 50 µM
C=C(COC(=O)c1c(C(F)(F)F)cccc1C(F)(F)F)C(=O)N[C@@H](CC(C)C)C(=O)NCC(=O)OCC,inhibition,[6],Active
same,Activity,Mus musculus [7],Non-toxic
same,inhibition,[8],tde
same,CC50,[9],4.3 µM
same,solubility,[4],soluble
same,Activity,[10],Active
same,growth inhibition (GI),EMT6 [11],Active
same,Activity,Raji [12],Active
same,Survival,EMT6 [13],Active
same,CC50,T-24,5.6 µM
same,CC50,[14],2.9 µM
same,CC50,Ramos,3.7 µM
same,inhibition,[15],Dose-dependent effect
same,Stability,[16],Unstable
same,Stability,[17],Stable
same,Activity,Mus musculus [18],Non-toxic
same,inhibition,Raji [19],Active
same,inhibition,[20],Active
same,CC50,[2],3.8 µM
same,Activity,Raji [21],Active
same,CC50,K562,4 µM
same,IC50,[1],3.3 µM
same,CC50,CT26,3.3 µM
same,remaining at 5 h,[22],20%
same,CC50 at 72 h,[23],> 25 µM
same,inhibition,[24],Active
same,CC50,EMT6 [3],5.2 µM
same,CC50 at 72 h,[25],> 12.5 µM
same,CC50,Raji [26],3.7 µM
same,inhibition,[27],tde
